In the library only some 0.49% were active in any assay of this set; here they are far more common.
HSV augment: increases HSV replication in cells; HSV replication augmentation in cells, fold increase; maximum fold increase; 0.005% of 220,000 active; AID 1956; in the data active means maximum fold increase above about 1.5; inconclusive means no clear call, values can overlap the other calls; tested in PC3 cells
ABCB1 inh: inhibitors of human ABCB1 transporter, ABCG2 counter-screen; P08183; CCRF-Adr cells, JC-1 efflux, flow cytometry; inhibition, % at 6.6 µM; 0.067% of 190,000 active; in the data active means inhibition above about 40%;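 further: higher value means more JC-1 retained so stronger ABCB1 efflux block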
HMGR II inh: blocks class II HMG-CoA reductase of Enterococcus faecalis; purified E. faecalis HMGR, NADPH absorbance 340 nm kinetic; inhibition, % at 10 µM; 0.41% of 190,000 active;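 active means inhibition above a set limit, the median over all tested compounds plus 3 SD, cut at about 9.5% in these data; inconclusive means no clear call, values can overlap the other calls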;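 further: enzyme runs in reverse so mevalonate oxidation gives rising NADPH absorbance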
ABCG2 inh: human ABCG2 inhibition, ABCB1 as counter-screen | inhibition, % at 6.6 µM | 0.1% of 190,000 active | Q9UNQ0 | IgMXP3 cells, JC-1 efflux, flow cytometry;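 active means inhibition above 80%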
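Measure – % inhibition of efflux relative to nicardipine and DMSO · Test system – ABCG2 IgMXP3 and barcoded ABCB1 CCRF-Adr cell mix · Control set – nicardipine as high control, DMSO as low control · Compound – one concentration, 6.6 µM final · Signal – flow cytometry of retained JC-1 fluorescence · Timing – 10 min exposure at 25 °C with rotation, no wash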
A number is an active result; – = inactive; ? = inconclusive; · = not tested or not shown.

SMILES | HSV augment | ABCB1 inh | HMGR II inh | ABCG2 inh
CCCn1cc(C(=O)O)cn1 | – | – | 14 | –
CCN1C(=O)/C(=C\c2ccc([N+](=O)[O-])s2)C(=O)NC1=S | ? | – | 11 | –
CC(C)C[C@H](NC(=O)[C@@H]1CCCN1C(=O)[C@@H](N)Cc1ccc(O)cc1)C(=O)NCC(N)=O | – | – | 18 | –
COc1ccc(OC)c(N2C(=O)NC(=O)/C(=C/c3ccc([N+](=O)[O-])s3)C2=O)c1 | – | – | – | –
Cc1nc2c(=O)n(C)c(=O)nc-2n(C)n1 | · | – | 10 | –
COC(=O)c1c(C)[nH]c(C(=O)C(C)[N+]23CCN(CC2)CC3)c1C (configuration not stated) | – | – | – | –
O=c1c2ccccc2[se]n1-c1ccccc1 | – | – | – | –
CC1CN(c2ccc([N+](=O)[O-])c(N3CCCCC3)c2)CCN1 (configuration not stated) | – | · | · | ·
Clc1ccc2c(c1)C(c1ccccc1Cl)=NCc1nnc(Br)n1-2 | – | – | – | –
Cc1ccccc1C1=NCC(=S)Nc2ccc(Cl)cc21 | – | – | 10 | –
Nc1cncc(C(=O)O)c1 | – | – | – | –
Clc1ccc(CSC(Cn2ccnc2)c2ccc(Cl)cc2Cl)cc1 (configuration not stated) | – | – | 11 | –
CC(=NCCCn1ccnc1)c1c(O)n(Cc2ccccc2)c(=O)[nH]c1=O | – | – | – | –
CCCNc1nc(OC)nc(N2CC3CC(C2)c2cccc(=O)n2C3)n1 (configuration not stated) | – | – | 9.9 | –

Source: PubChem
